Measured values published in paper PMC6510378 (Clinical and Translational Science, 2019).

Legend:
MAD study part 1 = type: in vivo, human
How it was run: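 Healthy young Japanese, young non-Japanese and elderly non-Japanese adults got a single oral dose (10, 20 or 50 mg) or placebo on day 1. After a 4-day washout, dosing was once daily on days 5–18. PK-day doses were taken with 240 mL water after a 10-hour fast, with no food for 4 h. Plasma drug was measured by validated HPLC-MS/MS. Values below the limit of quantification were set to zero.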

[1] = tested on: hypothalamic‐pituitary‐adrenal (HPA) axis; test: HPA axis endocrine markers; type: in vivo, human
How it was run: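 Healthy young non-Japanese adults, open-label low-dose part. 0.7 or 2 mg was given as a single oral dose on day 1, then after a 6-day washout once daily. 0.4 mg was given once daily on days 1–14. 0.2 mg followed a 3 mg loading dose on day 1, days 2–14. Baseline urine endocrine markers were taken day –1. Urine cortisol came from first morning void. ACTH and DHEA-s were plasma. Follow-up sampling ran days 16–21 and day 28.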

[2] = mice, available in vivo pharmacology data; cited from earlier work
[3] = tested on: models of neuropathic and dysfunctional pain; settings: rats; cited from earlier work
11β‐HSD2 = target: T1, 11β‐HSD2 (Homo sapiens, UniProt P80365); test: Urine 11β-HSD2 activity; type: in vivo; settings: up to 50 mg q.d. for 14 days
T1 sequence (P80365 1-405): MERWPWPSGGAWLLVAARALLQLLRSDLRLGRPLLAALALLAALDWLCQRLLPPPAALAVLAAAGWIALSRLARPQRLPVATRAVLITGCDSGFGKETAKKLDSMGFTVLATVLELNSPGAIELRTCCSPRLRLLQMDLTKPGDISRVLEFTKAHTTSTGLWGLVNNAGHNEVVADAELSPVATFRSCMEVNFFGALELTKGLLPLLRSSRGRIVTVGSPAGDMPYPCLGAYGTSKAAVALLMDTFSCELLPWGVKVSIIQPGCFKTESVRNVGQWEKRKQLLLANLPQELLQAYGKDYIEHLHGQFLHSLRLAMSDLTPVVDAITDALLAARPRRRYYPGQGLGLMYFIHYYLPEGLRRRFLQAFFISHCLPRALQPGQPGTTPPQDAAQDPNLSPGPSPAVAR
How it was run: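 Renal 11β-HSD2 activity was taken as the urinary cortisol/cortisone ratio. Subjects were healthy young Japanese, young non-Japanese and elderly non-Japanese adults on oral placebo or drug (10, 20 or 50 mg), single dose day 1 then once daily on days 5–18. The ratio was assessed on days 1 and 18.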

[4] = Urine PK, 10-mg, 20-mg and 50-mg cohorts; type: in vivo, human; settings: parent ASP3662
How it was run: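 Urine drug concentration was measured by validated HPLC-MS/MS. Subjects were healthy young Japanese, young non-Japanese and elderly non-Japanese adults given oral doses of 10, 20 or 50 mg: single dose day 1, 4-day washout, then once daily on days 5–18. Dosing was fasted on PK days.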

11β‐HSD1 = 11β‐HSD1 (Homo sapiens, UniProt P28845); test: Urine 11β-HSD1 activity; type: in vivo
How it was run: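 Hepatic 11β-HSD1 activity was taken as the urinary ratio of (5α + 5β)-tetrahydrocortisol to tetrahydrocortisone. In the single-dose study, urine was collected predose to 72 h. In the high-dose multiple-dose part, cumulative amounts excreted were measured on days 1 and 18. In the low-dose part, first morning void samples were used, with baseline on day –1 and follow-up through days 16–21 and day 28.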

[5] = Safety and tolerability, SAD study; type: in vivo, human
How it was run: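 Safety was assessed from treatment-emergent adverse events: nature, frequency, severity, onset/offset and relatedness to study drug, coded by MedDRA system organ class. Also assessed were haematology, serum chemistry, urinalysis, physical examination with vital signs, and ECGs. CNS scales used were Bond and Lader VAS, ARCI-49 and Profile of Mood States. Data were summarized descriptively.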

[6] = MAD part 1, day 1 single dose 10 mg, young Japanese, n=8
[7] = MAD part 1, day 1 single dose 20 mg, elderly non-Japanese, n=9
[8] = MAD part 1, day 1 single dose 20 mg, young Japanese, n=8
[9] = MAD part 1, day 1 single dose 20 mg, young non-Japanese, n=8
[10] = MAD part 1, day 1 single dose 50 mg, young Japanese, n=8
[11] = MAD part 1, day 1 single dose 50 mg, young non-Japanese, n=8
[12] = MAD part 1, day 18 multiple dose q.d. 14 days 10 mg, young Japanese, n=8
[13] = MAD part 1, day 18 multiple dose q.d. 14 days 20 mg, elderly non-Japanese, n=9
[14] = MAD part 1, day 18 multiple dose q.d. 14 days 20 mg, young Japanese, n=8
[15] = MAD part 1, day 18 multiple dose q.d. 14 days 20 mg, young non-Japanese, n=8
[16] = MAD part 1, day 18 multiple dose q.d. 14 days 50 mg, young Japanese, n=8
[17] = MAD part 1, day 18 multiple dose q.d. 14 days 50 mg, young non-Japanese, n=7

Chain of 11β‐HSD1 (P28845 whole entry): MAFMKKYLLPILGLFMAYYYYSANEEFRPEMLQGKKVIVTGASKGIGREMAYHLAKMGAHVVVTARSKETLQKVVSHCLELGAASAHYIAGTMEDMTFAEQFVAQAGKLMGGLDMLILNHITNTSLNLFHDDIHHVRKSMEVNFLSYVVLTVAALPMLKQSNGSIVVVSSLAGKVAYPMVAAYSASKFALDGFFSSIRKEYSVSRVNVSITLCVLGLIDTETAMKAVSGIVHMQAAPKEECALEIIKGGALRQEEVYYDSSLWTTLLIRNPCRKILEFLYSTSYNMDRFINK

With Cn1c(-c2ccc(C(N)=O)cc2F)nnc1C(C)(C)Oc1c(F)cc(Cl)cc1F [ASP3662] the “CL/F, Mean (SD)” value (MAD study part 1; [6]) was 9.254 (4.086) L/hour, the “CL/F, Median” value (MAD study part 1; [6]) was 7.651 L/h and the “CL/F, Min–max” value (MAD study part 1; [6]) was 5.05 to 15.3 L/h. The “CL/F, Mean (SD)” value (MAD study part 1; [7]) was 6.99 (2.152) L/hour, the “CL/F, Median” value (MAD study part 1; [7]) was 6.567 L/h and the “CL/F, Min–max” value (MAD study part 1; [7]) was 3.8 to 10.4 L/h. For the same molecule, the “CL/F, Mean (SD)” value (MAD study part 1; [8]) was 9.993 (2.926) L/hour, the “CL/F, Median” value (MAD study part 1; [8]) was 9.182 L/h and the “CL/F, Min–max” value (MAD study part 1; [8]) was 6.03 to 15.0 L/h. The “CL/F, Mean (SD)” value (MAD study part 1; [9]) was 7.412 (2.61) L/hour, the “CL/F, Median” value (MAD study part 1; [9]) was 7.279 L/h and the “CL/F, Min–max” value (MAD study part 1; [9]) was 4.33 to 11.7 L/h. The “CL/F, Mean (SD)” value (MAD study part 1; [10]) was 6.758 (1.787) L/hour, the “CL/F, Median” value (MAD study part 1; [10]) was 6.240 L/h and the “CL/F, Min–max” value (MAD study part 1; [10]) was 4.30 to 9.40 L/h. For the same molecule, the “CL/F, Mean (SD)” value (MAD study part 1; [11]) was 7.005 (2.789) L/hour, the “CL/F, Median” value (MAD study part 1; [11]) was 7.259 L/h and the “CL/F, Min–max” value (MAD study part 1; [11]) was 2.53 to 10.1 L/h. The “CL/F, Mean (SD)” value (MAD study part 1; [12]) was 6.07 (2.591) L/hour, the “CL/F, Median” value (MAD study part 1; [12]) was 5.708 L/h and the “CL/F, Min–max” value (MAD study part 1; [12]) was 3.02 to 9.87 L/h. For the same molecule, the “Ctrough, Mean (SD)” value (MAD study part 1; [12]) was 37.65 (30.42) ng/mL, the “Ctrough, Median” value (MAD study part 1; [12]) was 24.76 ng/mL and the “Ctrough, Min–max” value (MAD study part 1; [12]) was 13.5 to 84.0 ng/mL. For the same molecule, the “CL/F, Mean (SD)” value (MAD study part 1; [13]) was 5.675 (1.649) L/hour, the “CL/F, Median” value (MAD study part 1; [13]) was 5.675 L/h and the “CL/F, Min–max” value (MAD study part 1; [13]) was 2.81 to 8.51 L/h. For the same molecule, the “Ctrough, Mean (SD)” value (MAD study part 1; [13]) was 63.58 (49.38) ng/mL, the “Ctrough, Median” value (MAD study part 1; [13]) was 52.25 ng/mL and the “Ctrough, Min–max” value (MAD study part 1; [13]) was 26.1 to 184 ng/mL. The “CL/F, Mean (SD)” value (MAD study part 1; [14]) was 8.322 (2.562) L/hour, the “CL/F, Median” value (MAD study part 1; [14]) was 8.117 L/h and the “CL/F, Min–max” value (MAD study part 1; [14]) was 4.47 to 13.5 L/h. For the same molecule, the “Ctrough, Mean (SD)” value (MAD study part 1; [14]) was 34.01 (24.86) ng/mL, the “Ctrough, Median” value (MAD study part 1; [14]) was 26.35 ng/mL and the “Ctrough, Min–max” value (MAD study part 1; [14]) was 13.7 to 92.1 ng/mL. The “CL/F, Mean (SD)” value (MAD study part 1; [15]) was 6.487 (2.372) L/hour, the “CL/F, Median” value (MAD study part 1; [15]) was 6.473 L/h and the “CL/F, Min–max” value (MAD study part 1; [15]) was 3.64 to 10.3 L/h. The “Ctrough, Mean (SD)” value (MAD study part 1; [15]) was 58.68 (40.91) ng/mL, the “Ctrough, Median” value (MAD study part 1; [15]) was 42.71 ng/mL and the “Ctrough, Min–max” value (MAD study part 1; [15]) was 19.9 to 132 ng/mL. The “CL/F, Mean (SD)” value (MAD study part 1; [16]) was 10.46 (12.75) L/hour, the “CL/F, Median” value (MAD study part 1; [16]) was 6.58 L/h and the “CL/F, Min–max” value (MAD study part 1; [16]) was 3.80 to 41.8 L/h. For the same molecule, the “Ctrough, Mean (SD)” value (MAD study part 1; [16]) was 115.3 (59.73) ng/mL, the “Ctrough, Median” value (MAD study part 1; [16]) was 103.3 ng/mL and the “Ctrough, Min–max” value (MAD study part 1; [16]) was 21.0 to 223 ng/mL. The “CL/F, Mean (SD)” value (MAD study part 1; [17]) was 5.507 (2.275) L/hour, the “CL/F, Median” value (MAD study part 1; [17]) was 5.607 L/h and the “CL/F, Min–max” value (MAD study part 1; [17]) was 1.86 to 8.76 L/h. The “Ctrough, Mean (SD)” value (MAD study part 1; [17]) was 261.3 (267.1) ng/mL, the “Ctrough, Median” value (MAD study part 1; [17]) was 175.2 ng/mL and the “Ctrough, Min–max” value (MAD study part 1; [17]) was 60.4 to 841 ng/mL. The “effects on ACTH, DHEA‐s and 24‐hour total urine glucocorticoids” value ([1]; MAD part 2, low dose) was “activation of the HPA axis”, the “effect on urine cortisol levels” value ([1]; despite full 11β‐HSD1 inhibition, part 2 low dose) was “no significant effects” and the “minimal pharmacological active oral dose” value [2] was 0.03 mg/kg. The analgesic effects [3] was “significant analgesic effects”, the “change in urinary cortisol to cortisone ratio relative to PBO” value (11β‐HSD2) was “no noteworthy changes” and the “amount recovered from urine” value [4] was < 0.3 % of the administered dose. The “return of 11β‐HSD1 activity to baseline” value (11β‐HSD1; 16 days after discontinuation of multiple doses, even lowest dose 0.2 mg) was “incomplete”, the “dose achieving full inhibition of peripheral 11β‐HSD1” value (11β‐HSD1; clinical PD data referred to in the dose rationale) was 3 mg and the “dose achieving full inhibition of 11β‐HSD1” value (11β‐HSD1; multiple daily doses) was no less than 2 mg. The “11β‐HSD1 activity ratio at maximal inhibition” value (11β‐HSD1; nadir at doses of 2 mg and above) was ~ 0.1 ratio, the “clinically relevant finding (vital signs)” value ([5]; after a single dose of 6 mg) was “clinically significant orthostatic hypotension” and the “overall safety and tolerability” value ([5]; single oral doses up to 60 mg) was “safe and well tolerated”.
